SR-BI DiI inh – inhibitors of SR-BI mediated HDL lipid uptake, primary screen, ldlA[mSR-BI] cells, fluorescence, single point. Scavenger receptor class B member 1 (Mus musculus), Q61009. ldlA[mSR-BI] CHO cells, DiI-HDL uptake fluorescence, 3 h. inhibition, % at 12.5 µM. hit rate 0.96% among 320,000. AID 488896, 2010;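 active = mean replicate inhibition of at least 70% and a set share of replicates each scoring 70 or more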;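 note: 0% = median of neutral control wells and 100% = median of positive control wells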
Target sequence (Q61009 whole entry, looked up): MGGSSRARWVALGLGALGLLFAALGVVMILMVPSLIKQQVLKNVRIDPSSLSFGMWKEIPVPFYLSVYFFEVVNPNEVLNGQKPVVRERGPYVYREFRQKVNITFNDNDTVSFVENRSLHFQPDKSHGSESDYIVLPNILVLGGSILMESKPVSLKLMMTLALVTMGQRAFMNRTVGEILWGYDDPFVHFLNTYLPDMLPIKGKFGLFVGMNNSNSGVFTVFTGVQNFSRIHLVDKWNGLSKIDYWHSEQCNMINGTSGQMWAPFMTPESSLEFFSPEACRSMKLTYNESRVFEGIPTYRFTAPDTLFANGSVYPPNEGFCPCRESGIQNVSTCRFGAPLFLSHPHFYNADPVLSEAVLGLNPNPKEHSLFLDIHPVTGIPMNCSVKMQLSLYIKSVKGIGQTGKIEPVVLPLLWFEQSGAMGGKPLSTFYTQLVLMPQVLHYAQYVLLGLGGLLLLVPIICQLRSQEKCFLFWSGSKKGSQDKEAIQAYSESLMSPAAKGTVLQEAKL
HIF activator – HIF pathway transcriptional activators, primary screen, cell-based, U2OS HRE-luciferase, luminescence; U2OS HRE-luciferase reporter; normalized: DMSO 0%, desferrioxamine 100%; activation, % at 7.5 µM (by protocol); hit rate 0.32% among 300,000; AID 1910, 2009;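 active = mean activation of at least 10% of the iron chelator positive control signal, with at least half of replicates also reaching 10%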
AHR act – AHR activators, primary screen, cell-based, luminescence, luciferase reporter, human | Aryl hydrocarbon receptor (Homo sapiens), P35869 | AHR-responsive luciferase reporter cells | activation, % at 5 µM | hit rate 2.5% among 320,000; in the data active = activation above about 47%;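 note: 0% = vehicle wells and 100% = reference agonist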
ABCB6 inh MLPCN – ABCB6 transporter inhibitors, primary screen, K562-ABCB6 cells, flow cytometry, MLPCN library; ATP-binding cassette sub-family B member 6 (Homo sapiens), Q9NP58; K562-ABCB6 porphyrin accumulation, 1 h; hits give low values; fluorescence ratio to DMSO, % at 10 µM; hit rate 0.19% among 360,000; AID 602162, 2011;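 active = fluorescence ratio to DMSO below 75%, the collection mean minus 3 SD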;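 note: signal is porphyrin accumulated inside mitochondria; 100% equals median channel fluorescence of DMSO control wells; lower ratio means ABCB6 inhibition with less porphyrin fluorescence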
SR-BI uptake up – activators of SR-BI mediated DiI-HDL uptake, primary screen, ldlA[mSR-BI] CHO cells, DiI fluorescence | hit rate 0.096% among 320,000 | activation, % at 12.5 µM | AID 504775, 2011 | 3 h; 100 = double the neutral-control signal;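 active = mean replicate activation of at least 60% and every replicate at or above 60%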;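 note: 0% = median plate neutral-control signal and 100% = twice that signal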
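System: CHO ldlA[mSR-BI] cells / Medium: HEPES-buffered (25 mM, pH 7.4) F12 plus 0.5% BSA / Probe or stimulus: labelled HDL, 10 µg/mL / Doses: single compound concentration, delivered by pin transfer / Schedule: 3 h, 37 °C / Measured by: DiI fluorescence, bottom read / Measure: cell-associated DiI fluorescence as measure of HDL uptake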
GAA850 FXN act – FXN promoter activators, primary screen, cell-based, luciferase luminescence, HEK293 lucGAA850; HEK293 lucGAA850 FXN promoter luciferase reporter, 24 h; percent of 10 µM SAHA response; activation, % at 6 µM; hit rate 0.56% among 360,000; AID 540364, 2011;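 active = activation above the average of all compounds screened plus 3 SD, cutoff fixed separately per campaign, cut at about 7.5% in these data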;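 note: 0% = DMSO wells and 100% = 10 µM SAHA wells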
Numbers without * were called inactive. Hits are enriched below; roughly 3.9% of the tested compounds scored in any of these assays.

What do the screens show for `O=C1Nc2ccccc2SC1=Cc1ccccc1`?
ABCB6 inh MLPCN: 92; GAA850 FXN act: 7

Results for O=c1oc2ccccc2n1CSc1nc2ccccc2s1 ?
SR-BI DiI inh: 17; HIF activator: 4; AHR act: 61*; ABCB6 inh MLPCN: 96; SR-BI uptake up: -17; GAA850 FXN act: 3

How did O=C(/C(=C/O)N=Nc1cccc(C(F)(F)F)c1)c1ccccc1 do in these assays?
SR-BI DiI inh: 14; HIF activator: 0; AHR act: 75*; ABCB6 inh MLPCN: 93; SR-BI uptake up: -14; GAA850 FXN act: 2

How did COc1ccccc1Nc1ccc(NC(=O)c2cccc([N+](=O)[O-])c2C)cc1 do in these assays?
SR-BI DiI inh: 84*; HIF activator: 2; AHR act: 11; ABCB6 inh MLPCN: 95; SR-BI uptake up: -84; GAA850 FXN act: 2

How did COc1ccc(NC(=O)c2nnn(CC(=O)Nc3ccc4c(c3)OCO4)c2N)cc1OC do in these assays?
SR-BI DiI inh: 54; HIF activator: 0; AHR act: 6; ABCB6 inh MLPCN: 94; SR-BI uptake up: -54; GAA850 FXN act: 0

How did Cc1ccc(NC(=O)Cc2csc(-c3ccccc3)n2)cc1F do in these assays?
SR-BI DiI inh: -4; HIF activator: 1; AHR act: 20; ABCB6 inh MLPCN: 95; SR-BI uptake up: 4; GAA850 FXN act: 1

What do the screens show for `Cc1ccc(Cn2c(CN(C)Cc3ccccc3)nc3c2c(=O)n(C)c(=O)n3C)cc1`?
SR-BI DiI inh: 8; HIF activator: 0; AHR act: 3; ABCB6 inh MLPCN: 101; SR-BI uptake up: -8; GAA850 FXN act: 1

Results for O=C(Nc1ccc(-c2nc3cc(Cl)ccc3o2)cc1)C1CCCO1 (configuration not stated) ?
SR-BI DiI inh: 27; HIF activator: 0; AHR act: 55*; ABCB6 inh MLPCN: 94; SR-BI uptake up: -27; GAA850 FXN act: 3

Results for Cc1cc(C)cc(OCCCn2ccnc2)c1 ?
SR-BI DiI inh: 0; HIF activator: -3; AHR act: 37; ABCB6 inh MLPCN: 90; SR-BI uptake up: 0; GAA850 FXN act: 0

How did COC(=O)Oc1nsnc1N1CCOCC1 do in these assays?
SR-BI DiI inh: -4; AHR act: 1; ABCB6 inh MLPCN: 97; SR-BI uptake up: 4; GAA850 FXN act: -1

How did N/C(=N\OC(=O)c1ccc(F)cc1)c1ccc(Br)cc1 do in these assays?
SR-BI DiI inh: 5; HIF activator: 2; AHR act: 52*; ABCB6 inh MLPCN: 101; SR-BI uptake up: -5; GAA850 FXN act: -1

What do the screens show for `C/C(=N\NC(=O)c1ccccc1)c1ccc(-n2ccnc2)cc1`?
SR-BI DiI inh: 2; HIF activator: 1; AHR act: 21; ABCB6 inh MLPCN: 109; SR-BI uptake up: -2; GAA850 FXN act: 5

What do the screens show for `O=[N+]([O-])c1cccc(-c2nc(-c3ccccc3)c(-c3cccs3)[nH]2)c1`?
HIF activator: 0; AHR act: 24; ABCB6 inh MLPCN: 167; GAA850 FXN act: -3

What do the screens show for `Cc1cccc(NC(=O)COc2cccc3c2CCN(C)C3=O)c1C`?
SR-BI DiI inh: 13; HIF activator: 9.8*; AHR act: 7; ABCB6 inh MLPCN: 95; SR-BI uptake up: -13; GAA850 FXN act: -3

What do the screens show for `COC(=O)c1sccc1NC(=O)NC1CCCCC1`?
HIF activator: 2; AHR act: 6; ABCB6 inh MLPCN: 104; GAA850 FXN act: 4

How did CC1CCCC(NC(=O)COC(=O)c2ccc(S(=O)(=O)N3CCOCC3)cc2)C1C (configuration not stated) do in these assays?
SR-BI DiI inh: -6; HIF activator: 0; AHR act: 1; ABCB6 inh MLPCN: 92; SR-BI uptake up: 6; GAA850 FXN act: -1

What do the screens show for `COCCNC(=S)N/N=C(\C)c1ccc(Cl)c(Cl)c1`?
SR-BI DiI inh: 43; HIF activator: -1; AHR act: 31; ABCB6 inh MLPCN: 98; SR-BI uptake up: -43; GAA850 FXN act: 3

How did Cc1cccc(NC(=O)c2ccc(S(=O)(=O)N3CCC(C)CC3)cc2)n1 do in these assays?
SR-BI DiI inh: 27; HIF activator: 0; AHR act: 4; ABCB6 inh MLPCN: 92; SR-BI uptake up: -27; GAA850 FXN act: -1

How did Cc1ccc(OCCCCn2ccnc2)c(Cl)c1 do in these assays?
SR-BI DiI inh: -25; HIF activator: 1; AHR act: 17; ABCB6 inh MLPCN: 102; SR-BI uptake up: 25; GAA850 FXN act: 4

How did O=[N+]([O-])c1cccc(C(=Nc2cccc(Cl)c2)NO)c1 do in these assays?
SR-BI DiI inh: 11; HIF activator: 0; AHR act: 88*; ABCB6 inh MLPCN: 104; SR-BI uptake up: -11; GAA850 FXN act: 1

Results for O=C(Nc1ccccc1N1CCCC1)C1CCN(S(=O)(=O)c2ccccc2C(F)(F)F)CC1 ?
SR-BI DiI inh: 12; HIF activator: 0; AHR act: 1; ABCB6 inh MLPCN: 90; SR-BI uptake up: -12; GAA850 FXN act: -5

How did O=C1CNC(=S)N1C(CO)c1ccccc1 (configuration not stated) do in these assays?
SR-BI DiI inh: 0; HIF activator: -1; AHR act: -1; ABCB6 inh MLPCN: 95; SR-BI uptake up: 0; GAA850 FXN act: 0

How did CCOc1nc(-c2ccc(Cl)cc2)nc2ccccc12 do in these assays?
SR-BI DiI inh: -33; HIF activator: 1; AHR act: 62*; ABCB6 inh MLPCN: 104; SR-BI uptake up: 33; GAA850 FXN act: 3

How did O=C(Cc1c[nH]c2ccccc12)Nc1nc2ccccc2[nH]1 do in these assays?
SR-BI DiI inh: -20; HIF activator: 2; AHR act: 91*; ABCB6 inh MLPCN: 104; SR-BI uptake up: 20; GAA850 FXN act: 3

How did Brc1ccc2ncnc(Nc3cccc4ccccc34)c2c1 do in these assays?
SR-BI DiI inh: -14; HIF activator: -1; AHR act: 59*; ABCB6 inh MLPCN: 91; SR-BI uptake up: 14; GAA850 FXN act: -4

How did Cc1ccc(C2=NC(C)(C)N=C2SCC(=O)Nc2ccc(Cl)cc2)cc1 do in these assays?
SR-BI DiI inh: 4; HIF activator: 0; AHR act: 1; ABCB6 inh MLPCN: 66*; SR-BI uptake up: -4; GAA850 FXN act: 2

What do the screens show for `O=C(Nc1ccc(Cl)cc1)NN1CC(=O)N(c2cccc(C(F)(F)F)c2)CC1=O`?
SR-BI DiI inh: 2; HIF activator: 29*; AHR act: 3; ABCB6 inh MLPCN: 98; SR-BI uptake up: -2; GAA850 FXN act: 1

What do the screens show for `O=C(Nc1c2c(nn1-c1ccccc1)CS(=O)(=O)C2)c1ccccc1Br`?
SR-BI DiI inh: -14; HIF activator: 0; AHR act: 2; ABCB6 inh MLPCN: 96; SR-BI uptake up: 14; GAA850 FXN act: 0
